Key:
[1] = target: T1, Amyloid-beta precursor protein (Homo sapiens, UniProt P05067); assay: Inhibition of HFIP-pretreated amyloid beta (1 to 42 residues) (unknown origin) aggregation at 1:10 protein to compound ratio after 24 hrs by ThT fluorescence assay relative to control; conditions: concentration not given here
Outline: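 A crude Aβ1-42 peptide film at 33 µM was mixed with compound at 330 µM, a 1:10 molar ratio, and aggregation was read by thioflavin-T fluorescence. Values are percent of the DMSO-only Aβ1-42 aggregation control, as the mean ± SD of two independent experiments.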

[2] = target: T1, Amyloid-beta precursor protein; assay: Inhibition of HFIP-pretreated amyloid beta (1 to 42 residues) (unknown origin) aggregation after 24 hrs by ThT fluorescence assay
[3] = Half life in human liver microsomes; type: ADME, microsome
Liver = assay: Drug metabolism in human liver microsomes assessed as oxidation of indole-3 position; type: ADME, microsome
[4] = Metabolic stability in human liver microsomes assessed as parent compound remaining after 1 hr; type: ADME, microsome; conditions: read-out: Stability
Outline: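 Compounds were incubated with human or mouse liver microsomes for 1 h at 37 °C. The read-out was the percentage of parent compound remaining.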

[5] = Permeability from apical to basolateral side in human Caco2 cells; type: ADME, cell-based; conditions: Caco-2, read-out: permeability
Outline: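 Apical-to-basolateral permeability was reported in cm/s. The efflux ratio was used to judge P-gp substrate status.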

T1 sequence (P05067 whole entry, the tested form may be a part): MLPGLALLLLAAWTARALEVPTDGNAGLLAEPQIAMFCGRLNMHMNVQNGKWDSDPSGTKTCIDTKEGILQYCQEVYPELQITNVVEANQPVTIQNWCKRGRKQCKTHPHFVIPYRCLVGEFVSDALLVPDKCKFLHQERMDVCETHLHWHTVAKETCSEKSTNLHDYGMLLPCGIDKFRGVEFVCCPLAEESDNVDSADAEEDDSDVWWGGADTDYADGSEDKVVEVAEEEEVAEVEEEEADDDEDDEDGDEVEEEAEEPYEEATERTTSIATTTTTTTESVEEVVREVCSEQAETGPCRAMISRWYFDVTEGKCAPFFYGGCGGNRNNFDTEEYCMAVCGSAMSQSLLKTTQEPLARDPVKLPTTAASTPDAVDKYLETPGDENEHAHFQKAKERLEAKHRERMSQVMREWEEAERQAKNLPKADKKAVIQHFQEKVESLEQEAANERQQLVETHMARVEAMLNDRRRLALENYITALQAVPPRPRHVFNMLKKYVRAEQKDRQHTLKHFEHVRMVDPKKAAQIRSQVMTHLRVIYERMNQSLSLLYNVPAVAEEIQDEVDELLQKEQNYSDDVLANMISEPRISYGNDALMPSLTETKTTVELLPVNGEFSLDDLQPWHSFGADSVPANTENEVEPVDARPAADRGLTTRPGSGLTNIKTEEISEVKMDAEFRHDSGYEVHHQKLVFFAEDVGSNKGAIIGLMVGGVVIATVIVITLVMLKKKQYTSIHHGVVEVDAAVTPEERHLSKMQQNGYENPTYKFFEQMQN

inhibition [1]	IC50 [2]	SMILES	also measured
81 to 93%	25 µM	COc1ccc(Nc2ccc3c(C4CCN(C)CC4)c[nH]c3c2)cc1OC	–
> 90%	25.6 µM	c1cc2c(C3CCNCC3)c[nH]c2cc1Nc1ccc2c(C3CCNCC3)c[nH]c2n1	–
> 90%	15.3 µM	CN1CCC(c2c[nH]c3cc(Nc4ccc5[nH]cc(C6CCN(C)CC6)c5c4)ccc23)CC1	–
94%	–	c1cc2cc(Nc3ccc4cc[nH]c4c3)ccc2[nH]1	–
75%	–	c1cc2ccc(Nc3ccc4cc[nH]c4n3)cc2[nH]1	–
48%	–	c1cc2ccc(NC3CCNCC3)nc2[nH]1	–
81 to 93%	48 µM	CN1CCC(c2c[nH]c3cc(Nc4ccc(F)c(F)c4)ccc23)CC1	–
86%	–	c1cc2cc(Nc3ccc4cc[nH]c4n3)cnc2[nH]1	–
> 90%	–	CN1CCC(c2c[nH]c3cc(Nc4ccc5c(C6CCN(C)CC6)c[nH]c5c4)ccc23)CC1	–
52%	–	Fc1cc(F)cc(Nc2cnc3cc[nH]c3c2)c1	–
60%	–	Fc1cc(F)cc(Nc2ccc3cc[nH]c3n2)c1	–
98%	23.8 µM	c1cc2ncc(Nc3ccc4cc[nH]c4n3)cc2[nH]1	half-life [3]: 11 min; Drug metabolism (Liver): Metabolite_Detected
> 90%	17.8 µM	N#Cc1c[nH]c2nc(Nc3ccc4c(C5CCNCC5)c[nH]c4c3)ccc12	–
97%	–	c1cc2cc(Nc3ccc4cc[nH]c4n3)ccc2[nH]1	–
> 90%	–	c1cc2c(C3CCNCC3)c[nH]c2cc1Nc1ccc2c(C3CCNCC3)c[nH]c2c1	remaining at 1 h [4]: 89%; Papp A→B [5]: 0.01 ×10⁻⁶ cm/s
75%	–	c1cc2ccc(Nc3ccc4cc[nH]c4n3)nc2[nH]1	–
52%	–	Fc1ccc(Nc2ccc3cc[nH]c3n2)cc1	–
81 to 93%	24 µM	Fc1ccc(Nc2ccc3c(C4CCNCC4)c[nH]c3c2)cc1F	–
96%	–	c1cc2ccc(Nc3ccc4cc[nH]c4c3)cc2[nH]1	–
> 90%	26.6 µM	c1cc2c(C3CCNCC3)c[nH]c2cc1Nc1ccc2[nH]cc(C3CCNCC3)c2c1	–
81 to 93%	30 µM	Fc1ccc(Nc2ccc3c(C4CCNCC4)c[nH]c3n2)cc1F	–
> 90%	–	CN1CCC(c2c[nH]c3ccc(Nc4ccc5c(C6CCNCC6)c[nH]c5n4)cc23)CC1	remaining at 1 h [4]: 95%; Papp A→B [5]: 0.02 ×10⁻⁶ cm/s
81 to 93%	24 µM	FC(F)(F)c1ccc(Nc2ccc3c(C4CCNCC4)c[nH]c3c2)cn1	–
81 to 93%	42 µM	Cn1cc(C2CCNCC2)c2ccc(Nc3ccc(F)c(F)c3)cc21	–
71%	–	c1ccc(Nc2ccc3cc[nH]c3n2)nc1	–

Source: ChEMBL document CHEMBL3997826, “Discovery and characterization of novel indole and 7-azaindole derivatives as inhibitors of β-amyloid-42 aggregation for the treatment of Alzheimer's disease” (Bioorg Med Chem Lett, 2017)
